Assay results from ChEMBL document CHEMBL2163309, “Discovery of novel 2-aryl-4-benzoyl-imidazole (ABI-III) analogues targeting tubulin polymerization as antiproliferative agents” (J Med Chem, 2012).
Calls of active or inactive are those of the source. The calls are words filed in the database; no cut-off is given here.

How the values were obtained:
[1] = system: A-375; experiment: Antiproliferative activity against human A375 cells after 48 hrs by SRB assay; format: functional, cell-based; details: A-375, 48 h
Outline: (§1)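 Run as part of a panel of two human metastatic melanoma lines (A375, WM164) and three human prostate cancer lines (LNCaP, PC-3, Du 145), following previously described methods. Colchicine served as the positive control.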

[2] = Antiproliferative activity against human paclitaxel-resistant PC3-TxR cells after 48 hrs by SRB assay; format: functional, cell-based
[3] = Antiproliferative activity against human WM164 cells after 48 hrs by SRB assay; format: functional, cell-based; details: WM164, 48 h
[4] = organism: Bos taurus; experiment: Inhibition of bovine brain tubulin polymerization at 5 uM measured for every 1 min for 20 mins by spectrophotometer analysis
Outline: (§2)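 Bovine brain tubulin (>97% pure), 0.4 mg per assay, exposed to test compound at 5 or 10 μM in 5% DMSO vehicle, with a DMSO-only control and colchicine 5 μM as positive control. Polymerization followed by absorbance at 340 nm at 37 °C, read every minute for 20 min. Percent inhibition of polymerization taken at 20 min.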

[5] = system: DU-145; experiment: Antiproliferative activity against human DU145 cells after 48 hrs by SRB assay; format: functional, cell-based; details: DU-145, 48 h; outline: as §1
[6] = organism: Bos taurus; experiment: Inhibition of bovine brain tubulin polymerization at 10 uM measured for every 1 min for 20 mins by spectrophotometer analysis; outline: as §2
[7] = system: LNCaP; experiment: Antiproliferative activity against human LNCAP cells after 48 hrs by SRB assay; format: functional, cell-based
[8] = system: PC-3; experiment: Antiproliferative activity against human PC3 cells after 48 hrs by SRB assay; format: functional, cell-based; details: PC-3, 48 h
[9] = organism: Bos taurus; experiment: Inhibition of bovine brain tubulin polymerization measured for every 1 min for 20 mins by spectrophotometer analysis; outline: as §2
[10] = system: PC-3; experiment: Resistance index, ratio of IC50 for human paclitaxel-resistant PC3-TxR cells to IC50 for human PC3 cells
[11] = organism: Homo sapiens; details: 10 to 1000 nM

With COc1cc(C(=O)c2cn(C)c(-c3cn(C)c4ccccc34)n2)cc(OC)c1OC the IC50 [1] was 18.8 nM, the IC50 [2] was 22.4 nM and the IC50 [3] was 24.2 nM. It also gave an inhibition [4] of 65%, an IC50 [5] of 76.5 nM and an inhibition [6] of 80%. The IC50 [7] was 35.9 nM, the IC50 [8] was 20.8 nM and the inhibition [9] was “Dose-dependent effect”. The “Ratio IC50” value [10] was 1.1.
Molecule COc1cc(C(=O)c2c[nH]c(-c3cn(S(=O)(=O)c4ccccc4)c4ccccc34)n2)cc(OC)c1OC has an IC50 [1] of 414 nM, an IC50 [2] of 27.6 nM and an IC50 [3] of 166 nM. The inhibition [4] was 67%, the IC50 [5] was 189 nM and the inhibition [6] was 85%. For the same molecule, the IC50 [7] was 107 nM, the IC50 [8] was 33.3 nM and the inhibition [9] was “Dose-dependent effect”. For the same molecule, the “Ratio IC50” value [10] was 0.9.
CC(=O)O[C@H]1C(=O)[C@@]2(C)[C@H]([C@H](OC(=O)c3ccccc3)[C@]3(O)C[C@H](OC(=O)[C@H](O)[C@@H](NC(=O)c4ccccc4)c4ccccc4)C(C)=C1C3(C)C)[C@]1(OC(C)=O)CO[C@@H]1C[C@@H]2O [PACLITAXEL] gave an IC50 [2] of 188 nM and an IC50 [8] of 0.4 nM.
For COc1cc(C(=O)c2c[nH]c(-c3csc4ccccc34)n2)cc(OC)c1OC, the IC50 [1] was 41 nM, the IC50 [2] was 98.6 nM and the IC50 [3] was 45.7 nM. The inhibition [4] was “inactive”, the IC50 [5] was 51.2 nM and the inhibition [6] was 30%. The IC50 [7] was 29.1 nM, the IC50 [8] was 20.8 nM and the inhibition [9] was “Dose-dependent effect”. The “Ratio IC50” value [10] was 0.9.
Work on COc1cc(C(=O)c2c[nH]c(-c3coc4ccccc34)n2)cc(OC)c1OC yielded an IC50 [1] of 53.4 nM, an IC50 [2] of 42.8 nM and an IC50 [3] of 73.6 nM. For the same molecule, the inhibition [4] was 30%, the IC50 [5] was 45 nM and the inhibition [6] was 60%. For the same molecule, the IC50 [7] was 14.1 nM, the IC50 [8] was 33.3 nM and the inhibition [9] was “Dose-dependent effect”. For the same molecule, the “Ratio IC50” value [10] was 1.
COc1cc2c(c(OC)c1OC)-c1ccc(OC)c(=O)cc1[C@@H](NC(C)=O)CC2 [COLCHICINE] showed an IC50 [1] of 20.6 nM, an IC50 [3] of 29 nM and an IC50 [5] of 11.2 nM. For the same molecule, the IC50 [7] was 16.3 nM and the IC50 [8] was 11.5 nM.
With COc1cc(C(=O)c2cnc(-c3c[nH]c4ccccc34)[nH]2)cc(OC)c1OC [SABIZABULIN] the inhibition [11] was “inactive”, the IC50 [1] was 3.2 nM and the IC50 [2] was 3.7 nM. The IC50 [3] was 5.3 nM, the inhibition [4] was 70% and the IC50 [5] was 3.9 nM. For the same molecule, the inhibition [6] was “Active”, the IC50 [7] was 2.8 nM and the IC50 [8] was 3.7 nM. The inhibition [9] was “Dose-dependent effect” and the “Ratio IC50” value [10] was 1.
